# Data taken from ChEMBL document CHEMBL1132112, “Novel modifications in the alkenyldiarylmethane (ADAM) series of non-nucleoside reverse transcriptase inhibitors” (J Med Chem, 1999).
# Assays:
# CEM-SS [1] = experiment: 50% inhibitory concentration for cytopathicity of HIV-1 RF in CEM-SS cells.; assay type: functional, cell-based; settings: Homo sapiens
# How it was run: (§1)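 CEM-SS cells infected with HIV-1 RF; drug-induced protection from viral cytopathic effect read by XTT, as percent of uninfected drug-free control. EC50 is the concentration giving 50% protection. Triplicate wells on each plate, two sister plates; the plate EC50s (each a triplicate average) were averaged. XTT results were confirmed by supernatant RT and p24 levels. NA means no inhibition up to the concentration cytotoxic to uninfected cells.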
# [2] = target: T1, Human immunodeficiency virus type 1 reverse transcriptase (Human immunodeficiency virus 1, UniProt Q72547); experiment: Inhibition of HIV-1 Reverse transcriptase using poly-(ra)-oligo(dt) as the template primer; NI=No inhibition
# How it was run: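 Purified p66/51 HIV-1 reverse transcriptase. Inhibition read as incorporation of [32P]-TTP into poly(rA)·oligo(dT) or of [32P]GTP into poly(rC)·oligo(dG) homopolymer template-primer. IC50 taken as concentration giving 50% inhibition.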
# CCRF-CEM = experiment: Concentration inhibiting 50% of mock-infected CEM cells.; assay type: functional; settings: Homo sapiens
# How it was run: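 Uninfected (mock-infected) CEM-SS cultures exposed to drug. Viability by XTT, expressed as percent of drug-free control. CC50 is the concentration causing 50% cell death. Triplicates on each plate, two sister plates averaged.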
# [3] = tested on: Human immunodeficiency virus 1; experiment: Inhibition of cytopathic effect of HIV-1 strain wild type enzyme NL4-3 in CEM-SS cells.; assay type: functional, organism-based; settings: Human immunodeficiency virus 1, CEM-SS
# CEM-SS [4] = experiment: Inhibition of cytopathic effect of HIV-1 RT containing the specified mutation Y181C resistant to AZT in CEM-SS cells.; assay type: functional, cell-based, Homo sapiens
# CEM-SS [5] = experiment: Inhibition of cytopathic effect of HIV-1 RT containing the specified mutation K103N in CEM-SS cells.; assay type: functional, cell-based, Homo sapiens
# CEM-SS [6] = experiment: Inhibition of cytopathic effect of HIV-1 RT containing the specified mutation L100I in CEM-SS cells.; assay type: functional, cell-based, Homo sapiens
# CEM-SS [7] = experiment: Inhibition of cytopathic effect of HIV-1 RT containing the specified mutation Y181C in CEM-SS cells.; assay type: functional, cell-based, Homo sapiens
# [8] = Therapeutic index was determined for the compound as CC50/EC50; settings: read-out: TI
# How it was run: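 Ratio of CC50 (XTT viability, uninfected CEM-SS) to EC50 (XTT protection from HIV-1 RF cytopathicity in CEM-SS). Both values come from triplicates on each plate, two sister plates averaged. NA means no antiviral inhibition up to the cytotoxic concentration.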
# [9] = target: T1, Human immunodeficiency virus type 1 reverse transcriptase; experiment: Inhibition of HIV-1 Reverse transcriptase using poly-(ra)-oligo(dt) as the template primer.; settings: read-out: IC50
# How it was run: (§2)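 Purified p66/51 HIV-1 reverse transcriptase. Inhibition read as incorporation of [32P]-TTP into poly(rA)·oligo(dT) or of [32P]GTP into poly(rC)·oligo(dG) homopolymer template-primer.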
# [10] = target: T1, Human immunodeficiency virus type 1 reverse transcriptase; experiment: Inhibition of HIV-1 Reverse transcriptase using poly-(rc)-oligo(dg) as the template primer.; how it was run: as §2
# CEM-SS [11] = experiment: Inhibition of cytopathic effect of HIV-1 RT containing the specified mutation L100I resistant to AZT in CEM-SS cells.; assay type: functional, cell-based, Homo sapiens
# CEM-SS [12] = experiment: Fold resistance of HIV-1 RT containing the specified mutation L100I in CEM-SS cells; assay type: functional, Homo sapiens
# How it was run: (§3)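 Fold resistance of mutant HIV-1 viruses whose RT carries the listed mutation(s), measured against a virus containing wild-type NL4-3 RT. Anti-HIV readout by CEM-SS cytopathic-effect protection.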
# CEM-SS [13] = experiment: Fold resistance of HIV-1 RT containing the specified mutation K103N in CEM-SS cells; assay type: functional, Homo sapiens; how it was run: as §3
# CEM-SS [14] = experiment: Inhibition of cytopathic effect of HIV-1 RT containing the specified mutation K101E in CEM-SS cells.; assay type: functional, cell-based, Homo sapiens
# CEM-SS [15] = experiment: Fold resistance of HIV-1 RT containing the specified mutation V106A in CEM-SS cells; assay type: functional, Homo sapiens; how it was run: as §3
# CEM-SS [16] = experiment: Fold resistance of HIV-1 RT containing the specified mutation Y181C resistant to AZT in CEM-SS cells; assay type: functional, Homo sapiens; how it was run: as §3
# CEM-SS [17] = experiment: Fold resistance of HIV-1 RT containing the specified mutation A98G in CEM-SS cells; assay type: functional, Homo sapiens; how it was run: as §3
# CEM-SS [18] = experiment: Inhibition of cytopathic effect of HIV-1 RT containing the specified mutation A98G in CEM-SS cells.; assay type: functional, cell-based, Homo sapiens
# CEM-SS [19] = experiment: Fold resistance of HIV-1 RT containing the specified mutation L74V in CEM-SS cells; S=Enhanced sensitivity; assay type: functional, cell-based; settings: Homo sapiens; how it was run: as §3
# CEM-SS [20] = experiment: Fold resistance of HIV-1 RT containing the specified mutation Y181C in CEM-SS cells; assay type: functional, Homo sapiens; how it was run: as §3
# CEM-SS [21] = experiment: Inhibition of cytopathic effect of HIV-1 RT containing the specified mutation V179D in CEM-SS cells.; assay type: functional, cell-based, Homo sapiens
# CEM-SS [22] = experiment: Inhibition of cytopathic effect of HIV-1 RT containing the specified mutation Y188C in CEM-SS cells.; assay type: functional, cell-based, Homo sapiens
# CEM-SS [23] = experiment: Inhibition of cytopathic effect of HIV-1 RT containing the specified mutation L74V in CEM-SS cells.; assay type: functional, cell-based, Homo sapiens
# CEM-SS [24] = experiment: Fold resistance of HIV-1 RT containing the specified mutation V179D in CEM-SS cells; assay type: functional, Homo sapiens; how it was run: as §3
# CEM-SS [25] = experiment: Inhibition of cytopathic effect of HIV-1 RT containing the specified mutation V108I in CEM-SS cells.; assay type: functional, cell-based, Homo sapiens
# CEM-SS [26] = experiment: Inhibition of cytopathic effect of HIV-1 RT containing the specified mutation 4X resistant to AZT in CEM-SS cells.; assay type: functional, cell-based; settings: Homo sapiens
# CEM-SS [27] = experiment: Fold resistance of HIV-1 RT containing the specified mutation L100I resistant to AZT in CEM-SS cells; assay type: functional, Homo sapiens; how it was run: as §3
# CEM-SS [28] = experiment: Inhibition of cytopathic effect of HIV-1 RT containing the specified mutation V106A in CEM-SS cells.; assay type: functional, cell-based, Homo sapiens
# CEM-SS [29] = experiment: Fold resistance of HIV-1 RT containing the specified mutation Y188C in CEM-SS cells; assay type: functional, Homo sapiens; how it was run: as §3
# CEM-SS [30] = experiment: Fold resistance of HIV-1 RT containing the specified mutation K101E in CEM-SS cells; NC=No significant change in sensitivity; assay type: functional, cell-based; settings: Homo sapiens; how it was run: as §3
# CEM-SS [31] = experiment: Fold resistance of HIV-1 RT containing the specified mutation 4X resistant to AZT in CEM-SS cells; NC=No significant change in sensitivity; assay type: functional, cell-based; settings: Homo sapiens; how it was run: as §3
# CEM-SS [32] = experiment: Fold resistance of HIV-1 RT containing the specified mutation V108I in CEM-SS cells; assay type: functional, Homo sapiens; how it was run: as §3
# CEM-SS [33] = experiment: 50% inhibitory concentration for cytopathicity of HIV-1 RF in CEM-SS cells; NA=Not active (EC50 uM); assay type: functional, cell-based, Homo sapiens; how it was run: as §1
smiles,measurement,setting,value
COC(=O)c1cc(C(=CCCCCCl)c2cc(Cl)c(OC)c(C(=O)OC)c2)cc(Cl)c1OC,EC50,CEM-SS [1],50.5 µM
same,IC50,[2],Not Active
same,CC50,CCRF-CEM,> 316 µM
COC(=O)CCCC=C(c1cc(Cl)c(OC)c(C(=O)OC)c1)c1cc(Cl)c(OC)c(C(=O)OC)c1,EC50,[3],1.78 µM
same,EC50,CEM-SS [4],> 50 µM
same,EC50,CEM-SS [5],> 50 µM
same,CC50,CCRF-CEM,31.6 µM
same,EC50,CEM-SS [6],> 0.16 µM
same,EC50,CEM-SS [7],> 50 µM
COC(=O)c1cc(C(=CCC2OCCO2)c2cc(Cl)c(OC)c(C(=O)OC)c2)cc(Cl)c1OC,selectivity ratio,[8],4
same,IC50,[9],20.5 µM
same,IC50,[10],3.2 µM
same,EC50,CEM-SS [1],6.5 µM
same,CC50,CCRF-CEM,26 µM
COC(=O)CCCC=C(c1cc(Br)c(OC)c(C(=O)OC)c1)c1cc(Br)c(OC)c(C(=O)OC)c1,EC50,[3],0.06 µM
same,selectivity ratio,[8],10000
same,EC50,CEM-SS [11],0.33 µM
same,Fold resistance,CEM-SS [12],4.3
same,EC50,CEM-SS [4],3.5 µM
same,Fold resistance,CEM-SS [13],7
same,EC50,CEM-SS [14],0.07 µM
same,EC50,CEM-SS [5],0.42 µM
same,IC50,[9],1 µM
same,Fold resistance,CEM-SS [15],158.5
same,IC50,[10],0.3 µM
same,EC50,CEM-SS [1],0.0013 µM
same,Fold resistance,CEM-SS [16],58.3
same,Fold resistance,CEM-SS [17],3.7
same,CC50,CCRF-CEM,13 µM
same,EC50,CEM-SS [18],0.22 µM
same,Fold resistance,CEM-SS [19],Enhanced sensitivity
same,Fold resistance,CEM-SS [20],102
same,EC50,CEM-SS [21],40.2 µM
same,EC50,CEM-SS [22],1.73 µM
same,EC50,CEM-SS [23],0.019 µM
same,Fold resistance,CEM-SS [24],670
same,EC50,CEM-SS [25],0.67 µM
same,EC50,CEM-SS [26],0.07 µM
same,Fold resistance,CEM-SS [27],5.5
same,EC50,CEM-SS [6],0.26 µM
same,EC50,CEM-SS [7],6.13 µM
same,EC50,CEM-SS [28],9.51 µM
same,Fold resistance,CEM-SS [29],28.8
same,Fold resistance,CEM-SS [30],No significant changed
same,Fold resistance,CEM-SS [31],No significant changed
same,Fold resistance,CEM-SS [32],10
CCC1(CCCC=C(c2cc(Cl)c(OC)c(CO)c2)c2cc(Cl)c(OC)c(CO)c2)OCCO1,IC50,[9],31.6 µM
same,IC50,[10],3.2 µM
same,CC50,CCRF-CEM,16.9 µM
same,EC50,CEM-SS [33],Not Active
